Source: ChEMBL document CHEMBL2413043, “5-Nitro-2-furfuriliden derivatives as potential anti-Trypanosoma cruzi agents: design, synthesis, bioactivity evaluation, cytotoxicity and exploratory data analysis” (Bioorg Med Chem, 2013)

Tests used:
Trypanosoma cruzi [1] = assay: Antitrypanosomal activity against epimastigotes of Trypanosoma cruzi Y assessed as parasite growth inhibition after 5 days by spectrophotometric analysis; type: functional, organism-based; settings: for IC50: Trypanosoma cruzi, Y, 120 h
Method in brief: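 Stationary-phase epimastigotes (10-day culture, 28 °C) diluted in LIT medium with 10% fetal calf serum to 2.0 x 10^6 parasites/mL. Compounds dissolved in DMSO (final ≤1.0%), 0.25–180.0 µM, incubated 28 °C for 5 days. Growth read at A580 versus day 0 and untreated controls as percent growth inhibition. Triplicates; IC50 by sigmoid dose–response fit, at least five concentrations.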

J774 = assay: Cytotoxicity against mouse J774 cells after 48 hrs by MTT assay; type: cell-based; settings: J774, 48 h
Method in brief: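 J774 murine macrophages in RPMI 1640 with 10% FBS, 37 °C, 5% CO2. Seeded at 1.0 x 10^4 cells/well in RPMI 1640 with 5% heat-inactivated fetal calf serum, attached 24 h. Exposed 48 h to 0.8–400.0 µM. MTT at 0.4 mg/mL final for 3 h at 37 °C, formazan in DMSO, A595. IC50 is the mean of six experiments, sigmoid fit, at least five concentrations.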

[2] = Selectivity index, ratio of IC50 for human FN1 fibroblasts to IC50 for epimastigotes of Trypanosoma cruzi Y
Method in brief: (§1)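 Selectivity index taken as IC50 in the mammalian cell line (J774 or FN1) divided by IC50 against Y-strain epimastigotes.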

[3] = Selectivity index, ratio of IC50 for mouse J774 cells to IC50 for epimastigotes of Trypanosoma cruzi Y; type: toxicity, cell-based; settings: read-out: Ratio IC50; method in brief: as §1
[4] = Cytotoxicity against human FN1 fibroblasts after 24 hrs by MTT assay
Method in brief: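 Human FN1 fibroblasts kept in RPMI 1640 with 10% FBS at 37 °C, 5% CO2. Plated in triplicate at 1 x 10^4 cells/well, incubated overnight, then treated 24 h with 12.5–200 µM. MTT at 5 mg/mL for 2 h, formazan dissolved in 0.1 N HCl in isopropanol, absorbance at 540 nm, IC50 determined.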

Trypanosoma cruzi [5] = assay: Ratio of nifurtimox IC50 to compound IC50 for epimastigotes of Trypanosoma cruzi Y; type: functional

Compound	IC50 (Trypanosoma cruzi [1]) [µM]	log(1/C) (Trypanosoma cruzi [1])	IC50 (J774) [µM]	Ratio IC50 [2]	selectivity ratio [3]	IC50 [4] [µM]	Ratio IC50 (Trypanosoma cruzi [5])
N#Cc1ccc(C(=O)N/N=C/c2ccc([N+](=O)[O-])o2)cc1	12.5	4.9	–	–	–	–	–
O=C(N/N=C/c1ccc([N+](=O)[O-])o1)c1ccc(I)cc1	3.21	5.49	–	–	–	–	–
CC(=O)N1N=C(c2ccc([N+](=O)[O-])cc2)OC1c1ccc([N+](=O)[O-])o1 (centres undefined)	13.9	4.85	114	>14	8.21	> 200	–
CC(=O)N1N=C(c2ccc(C(F)(F)F)cc2)OC1c1ccc([N+](=O)[O-])o1 (centres undefined)	11.1	4.95	–	–	–	–	–
O=C(N/N=C/c1ccc([N+](=O)[O-])o1)c1ccc(Cl)cc1	4.03	5.39	57.1	>49.63	14.2	> 200	–
O=C(N/N=C/c1ccc([N+](=O)[O-])o1)c1ccc([N+](=O)[O-])cc1	9.45	5.02	79.1	18.83	8.37	178	–
Cc1ccc(C(=O)N/N=C/c2ccc([N+](=O)[O-])o2)cc1	3.71	5.43	–	–	–	–	–
O=C(N/N=C/c1ccc([N+](=O)[O-])o1)c1ccc(C(F)(F)F)cc1	4.42	5.35	–	–	–	–	–
O=C(Cn1ccnc1[N+](=O)[O-])NCc1ccccc1 [BENZNIDAZOLE]	22.7	–	> 400	>9	> 18	> 200	–
CC1CS(=O)(=O)CCN1/N=C/c1ccc([N+](=O)[O-])o1 (centres undefined) [NIFURTIMOX]	–	–	280	>53	74.2	> 200	–

The next lines start with results.

IC50 (Trypanosoma cruzi [1]) [µM]	Compound	log(1/C) (Trypanosoma cruzi [1])	IC50 (J774) [µM]	Ratio IC50 [2]	selectivity ratio [3]	IC50 [4] [µM]	Ratio IC50 (Trypanosoma cruzi [5])
9.59	CC(=O)N1N=C(c2ccc(Br)cc2)OC1c1ccc([N+](=O)[O-])o1 (centres undefined)	5.01	–	–	–	–	–
11.5	CC(=O)N1N=C(c2ccc(I)cc2)OC1c1ccc([N+](=O)[O-])o1 (centres undefined)	4.93	–	–	–	–	–
1.05	CCCCc1ccc(C(=O)N/N=C/c2ccc([N+](=O)[O-])o2)cc1	5.98	28.1	93.33	26.7	98	3
3.74	O=C(N/N=C/c1ccc([N+](=O)[O-])o1)c1ccc(Br)cc1	5.42	–	–	–	–	–
10.2	CC(=O)N1N=C(c2ccccc2)OC1c1ccc([N+](=O)[O-])o1 (centres undefined)	4.99	–	–	–	–	–
9.84	CC(=O)N1N=C(c2ccc(C)cc2)OC1c1ccc([N+](=O)[O-])o1 (centres undefined)	5.01	–	–	–	–	–
13.4	CC(=O)N1N=C(c2ccc(C#N)cc2)OC1c1ccc([N+](=O)[O-])o1 (centres undefined)	4.87	–	–	–	–	–
9.26	COc1ccc(C2=NN(C(C)=O)C(c3ccc([N+](=O)[O-])o3)O2)cc1 (centres undefined)	5.03	–	–	–	–	–
11.5	CC(=O)N1N=C(c2ccc(Cl)cc2)OC1c1ccc([N+](=O)[O-])o1 (centres undefined)	4.94	> 400	>17	> 34	> 200	–
8.27	CCCCc1ccc(C2=NN(C(C)=O)C(c3ccc([N+](=O)[O-])o3)O2)cc1 (centres undefined)	5.08	> 400	22.49	> 48	186	–
4.44	O=C(N/N=C/c1ccc([N+](=O)[O-])o1)c1ccccc1	5.35	–	–	–	–	–
3.94	COc1ccc(C(=O)N/N=C/c2ccc([N+](=O)[O-])o2)cc1	5.4	–	–	–	–	–
